In ChEMBL document CHEMBL2331364, “A synthetic dolastatin 10 analogue suppresses microtubule dynamics, inhibits cell proliferation, and induces apoptotic cell death” (J Med Chem, 2013):
Active and inactive are the calls of the source. The calls are words filed in the database; no cut-off is given here.

Experiments:
[1] = test system: HeLa; experiment: Antiproliferative activity against human HeLa cells assessed as median dose after 24 hrs; type: functional
Summary of the method: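 HeLa cells treated for 24 h with each agent alone and in combinations. The median dose (Dm) was taken from the median dose plot, and combination index was computed as CI = (D)1/(Dx)1 + (D)2/(Dx)2.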

[2] = organism: Homo sapiens; experiment: Inhibition of microtubule (unknown origin) assembly at 5 uM incubated for 15 mins prior to GTP addition measured for 30 mins by 90 degree light scattering-based fluorescence spectrophotometric method
Summary of the method: (§1)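 MAP-rich tubulin (1 mg/mL) was preincubated with 1, 3, 5 or 10 μM in PEM buffer (25 mM Pipes pH 6.8, 3 mM MgCl2, 1 mM EGTA) for 15 min on ice. GTP (1 mM) was then added and assembly monitored by 90° light scattering at 400 nm for 30 min at 37 °C.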

[3] = organism: Homo sapiens; experiment: Inhibition of microtubule (unknown origin) assembly at 1 uM incubated for 15 mins prior to GTP addition measured for 30 mins by 90 degree light scattering-based fluorescence spectrophotometric method; summary of the method: as §1
[4] = test system: HeLa; experiment: Induction of apoptosis in human HeLa cells assessed as procaspase-3 activation at 30 nM after 24 hrs by Western blot analysis; type: functional, cell-based
Summary of the method: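 HeLa cells were treated with vehicle or 30 nM for 24 h and washed twice in PBS. Lysates were Western blotted with antibodies to JNK1, phospho-JNK, procaspase-3 and PARP.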

[5] = test system: HeLa; experiment: Induction of apoptosis in human HeLa cells assessed as mid apoptotic cells at 7 to 15 nM after 24 hrs by annexin V/propidium iodide staining-based FACS flow cytometry; type: functional, cell-based
Summary of the method: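 HeLa cells were grown with vehicle (0.1% DMSO) or 7, 15 and 30 nM for 24 h and stained with an annexin V/propidium iodide kit. Stage was scored as annexin V-positive with weak PI (early/mid) or positive for both (late).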

[6] = test system: HeLa; experiment: Inhibition of microtubule-kinetochore attachment in human HeLa cells assessed as Mad2 accumulation at kinetochoric region at 15 to 45 nM after 24 hrs by Hoechst 33258 dye-based Hec1 staining assay; type: cell-based
[7] = test system: MCF7; experiment: Inhibition of microtubule (unknown origin) dynamics in GFP-tubulin transfected human MCF7 cells assessed as increase in microtubule rescue frequency at 15 nM by confocal laser scanning microscopy relative to control; type: cell-based
Summary of the method: (§2)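 EGFP-tubulin-transfected MCF-7 cells grown in EMEM with 10% FBS at 37 °C in 5% CO2, exposed to 15 nM compound (DMSO vehicle) or vehicle. Individual microtubules were followed by time-lapse confocal laser scanning microscopy and life-history traces were recorded. Kinetic parameters were derived from these traces, 20 microtubules per condition. Significance was tested by one-way ANOVA.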

[8] = test system: MCF7; experiment: Inhibition of microtubule (unknown origin) dynamics in GFP-tubulin transfected human MCF7 cells assessed as decrease in microtubule dynamicity at 15 nM by confocal laser scanning microscopy relative to control; type: cell-based
Summary of the method: (§3)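 EGFP-tubulin transfected MCF-7 cells were treated with vehicle or 15 nM, and individual microtubules were tracked by confocal laser scanning microscopy, 20 microtubules per condition. Life-history parameters were derived as previously described. Significance was tested by one-way ANOVA.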

[9] = test system: MCF7; experiment: Inhibition of microtubule (unknown origin) dynamics in GFP-tubulin transfected human MCF7 cells assessed as microtubule pause time at 15 nM by confocal laser scanning microscopy (reference value: 35 +/- 8 %); type: cell-based; set-up: scale not given: the % may be the effect or the level left; summary of the method: as §2
[10] = test system: MCF7; experiment: Inhibition of microtubule (unknown origin) dynamics in GFP-tubulin transfected human MCF7 cells assessed as microtubule shortening time at 15 nM by confocal laser scanning microscopy (reference value: 27 +/- 8 %); type: cell-based; set-up: scale not given: the % may be the effect or the level left; summary of the method: as §2
[11] = test system: MCF7; experiment: Inhibition of microtubule (unknown origin) dynamics in GFP-tubulin transfected human MCF7 cells assessed as decrease in microtubule growth at 15 nM by confocal laser scanning microscopy relative to control; type: cell-based; summary of the method: as §3
[12] = test system: MCF7; experiment: Inhibition of microtubule (unknown origin) dynamics in GFP-tubulin transfected human MCF7 cells assessed as decrease in microtubule growth rate at 15 nM by confocal laser scanning microscopy relative to control; type: cell-based; summary of the method: as §3
[13] = test system: HeLa; experiment: Antimitotic activity in human HeLa cells assessed as increase in phosphohistone H3 (Ser10) positive cell population at 30 nM after 24 hrs by fluorescence microscopic analysis (reference value: 3 +/- 0.3 %); type: functional
[14] = test system: HeLa; experiment: Inhibition of mitosis in human HeLa cells assessed as mitotic index ratio at 30 nM after 24 hrs by Hoechst 33258 DNA staining assay (reference value: 3.2); type: functional
Summary of the method: (§4)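 HeLa cells were treated with vehicle or 7, 15 or 30 nM compound for 24 or 48 h. DNA was stained with Hoechst 33258, and mitotic cells were counted by fluorescence microscopy to give the mitotic index, compared against vehicle-treated cells.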

[15] = test system: HeLa; experiment: Inhibition of mitosis in human HeLa cells assessed as mitotic index ratio at 7 nM after 48 hrs by Hoechst 33258 DNA staining assay (reference value: 3); type: functional; summary of the method: as §4
[16] = test system: HeLa; experiment: Inhibition of mitosis in human HeLa cells assessed as mitotic index ratio at 15 nM after 24 hrs by Hoechst 33258 DNA staining assay (reference value: 3.2); type: functional; summary of the method: as §4
[17] = test system: MDA-MB-231; experiment: Cytotoxicity against human MDA-MB-231 cells after 24 to 48 hrs by trypan blue assay; type: functional, cell-based
Summary of the method: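 Cells were seeded at 1 × 10^5 cells/mL, grown 24 h at 37 °C in 5% CO2, then given vehicle (0.1% DMSO) or 1–80 nM for a further 24 or 48 h. Attached plus floating cells were counted after trypan blue staining. Percent inhibition was plotted against concentration to give IC50. Average of three independent experiments.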

[18] = organism: Homo sapiens; experiment: Inhibition of microtubule (unknown origin) GTPase activity using GTP as substrate assessed as reduction of inorganic phosphate release incubated for 10 mins prior to substrate addition measured after 10 mins by ammonium molybdate malachite green assay
Summary of the method: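 GTP (1 mM) was added and the mixture polymerized at 37 °C for 10 min. Reactions were stopped with perchloric acid, and released phosphate was measured by ammonium molybdate–malachite green.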

[19] = target: Tubulin (Homo sapiens) (UniProt P68371+Q9H4B7+P0DPH7+P68366+Q13509+Q71U36+P04350+Q3ZCM7+P07437+P68363+Q9BQE3+Q6PEY2+Q13885+Q9BVA1+Q9BUF5); experiment: Induction of tubulin (unknown origin) dimer aggregation at 10 uM after 20 mins by transmission electron microscopy; type: protein-complex assay
Summary of the method: (§5)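 Goat brain tubulin (10 μM) was preincubated with 5 or 10 μM on ice for 20 min, then polymerized with 1 mM GTP at 37 °C in glutamate assembly buffer. Polymers were fixed in 0.5% glutaraldehyde, negatively stained with 2% uranyl acetate, and imaged by transmission EM.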

[20] = organism: Homo sapiens; experiment: Inhibition of microtubule (unknown origin) assembly at 5 uM after 20 mins by transmission electron microscopy; summary of the method: as §5
[21] = organism: Capra hircus; experiment: Inhibition of goat brain tubulin polymerization at 5 uM incubated for 20 mins prior to GTP addition measured for 30 mins by 90 degree light scattering-based fluorescence spectrophotometric method
Summary of the method: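 Goat brain tubulin (10 μM) was preincubated with compound (5 μM; or 1, 5, 7, 10 μM) in 1 M monosodium glutamate, 3 mM MgCl2, 1 mM EGTA, 25 mM Pipes pH 6.8 on ice for 20 min. GTP (1 mM) was then added and assembly followed by 90° light scattering at 400 nm for 30 min at 37 °C. Experiment run twice.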

## CC[C@H](C)[C@@H]([C@@H](CC(=O)NC[C@H]1O[C@H](C(=O)NCCc2ccccc2)[C@@H](OC)[C@@H]1OC)OC)N(C)C(=O)[C@@H](NC(=O)[C@@H](NC)C(C)C)C(C)C
[1]
  Activity: 8.9 nM
[2]
  inhibition: 48%
[3]
  inhibition: 13%
[4]
  Activity: Active
[5]
  Activity: Active
[6]
  Activity: Active
[7]
  inhibition: 40%
[8]
  inhibition: 50%
[9]
  Activity: 59%
[10]
  Activity: 19%
[11]
  inhibition: 31%
[12]
  inhibition: 27%
[13]
  Activity: 14%
[14]
  Ratio: 12
[15]
  Ratio: 7.5
[16]
  Ratio: 9
[17]
  IC50: 13 nM
[18]
  inhibition: Dose-dependent effect
[19]
  Activity: Active
[20]
  inhibition: Active
[21]
  inhibition: 37%
